Experimental data: ChEMBL document CHEMBL4513216, “Probing the Open Global Health Chemical Diversity Library for Multistage-Active Starting Points for Next-Generation Antimalarials” (ACS Infect Dis, 2020)

Assay: Toxicity liver stage against HepG2, at 10uM
Assay type: cell-based
Parameters: test concentration 10 uM, cell line HepG2-A16-CD81EGFP
Settings: human, HepG2-A16-CD81EGFP cells; read-out: INHIBITION
Procedure, shortened: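 Uninfected HepG2-A16-CD81EGFP cells, 3 × 10^3 per well, 1536-well, plated on prespotted compound at 10 μM final, parasite-free screening media added to match infected plates; puromycin 10 μM positive, DMSO 0.5% negative; run in parallel with 48 h PbLuc assay at 37 °C, 5% CO2; viability by CellTiter-Glo luminescence, normalized to controls.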

SMILES | cytotoxicity at 10 µM [%]
Cc1cccc2c1nc1n2[C@@H](CNC2CCCCC2)COC1 | -51.8
CC(C)(C)CN[C@@H]1CO[C@H](CNC(=O)C2CCCC2)[C@H]1O | -9.03
O=S(=O)(NC[C@H]1OC[C@@H](NCc2cccs2)[C@@H]1O)c1ccccc1 | 3.98
Cc1nc(N2CCN(C)CC2)ncc1C(=O)N1CCCCCC1 | -3.48
COc1ccc2c(c1)CN(Cc1ccco1)C(=O)CCN2CC(C)(C)O | -7.08
CCOC(=O)[C@@H]1[C@@H](c2ccccc2)CN2CCN(C(C)=O)C[C@H]12 | 9.28
Cc1nc(-n2nc(-c3cccs3)cc2N)[nH]c(=O)c1C | 4.84
CN(C)c1ncc(NS(=O)(=O)c2ccc(OC(F)(F)F)cc2)cn1 | 11.9
Cc1cccc(C(=O)N2CCN(c3ccc(-n4cccc4)nn3)CC2)c1 | 67.1
CNC(=O)[C@@H]1COC[C@H]2CN(C(=O)c3ccc(C)c(C)c3)C[C@H]21 | 11.6
COc1ccc2c(c1)OC1(CCN(Cc3ccc(F)cc3)CC1)CC2=O | 9.09
Cc1nn(CC(=O)N2CCN(Cc3cn(C)nc3C)CC2)cc1Br | -6.28
Cn1nc(C(=O)N2CCOCC2)cc1C(=O)Nc1c(Cl)cccc1Cl | 12
CCC(C)(C)n1nnnc1C(c1cccs1)N1CCc2ccccc2C1 (stereo not given) | 0.237
CN(C)c1ccc(C(=O)N2CCC(c3cc4cnccc4[nH]3)CC2)cc1 | 1.12
CCOCCCNCc1cc2c(C)cc(C)cc2n2c(=O)n(C)nc12 | -4
Cc1cc(C(=O)N2CCCC2c2nc(O)cc(C(C)C)n2)on1 (stereo not given) | -3.42
CC(C)N1CCCC(Cc2cncc(Br)c2)CC1 (stereo not given) | -7.5
CNc1cncc(C2CCCN2Cc2ccn(C)n2)n1 (stereo not given) | -6.88
Cc1ccc(C(=O)N2CCC(O)(CN3CCc4ccccc4C3)C2)s1 (stereo not given) | -1.61
CN(c1ccncn1)C1CC2(CCN(C(=O)Cc3cccs3)C2)C1 (stereo not given) | -5.97
CC(Sc1nncn1C)C(=O)NCCCOc1ccc(F)cc1 (stereo not given) | -49.2

SMILES | cytotoxicity at 10 µM [%]
CC1CCCCN1C(=O)CCc1nnc(-c2ccccc2)o1 (stereo not given) | -4.65
CCN(Cc1cccc2c1OCCO2)C(=O)NC(C)(C)C | -20.9
COCC1CCN(C(=O)c2cc(O)nc(CC(C)C)c2)CC1 | -2.7
Cc1nc(CN(C)c2nccc(N(C)C)n2)cs1 | -9.86
O=C(c1ccccn1)N1CCN(C(c2ccccc2)C(F)(F)F)CC1 (stereo not given) | -8.18
CC1CN(C(=O)c2cnn(-c3ccccn3)c2C(C)C)CC(C)(C)O1 (stereo not given) | -3.09
CCC(CNC(=O)CNC(C)=O)Oc1cccc(F)c1 (stereo not given) | -43.6
CCc1noc(C(C)N(C)Cc2cc(Br)ccc2OC)n1 (stereo not given) | -5.04
COc1ccc(C)c(NC(=O)NCc2ncnn2C)c1 | -4.27
Cc1noc(C(C)N2CCN(c3ncnc4ccccc34)CC2)n1 (stereo not given) | 17.7
Cc1ccc(C(=O)N2CCOC3(CCCC3)C2)c(=O)[nH]1 | 7.87
COc1cc(C2(C(=O)NC3CCN(C4CC4)CC3)CC2)ccc1C | 5.16
N#Cc1ccc(CNC2CCN(CCc3ccncc3)CC2)cc1 | -5.03
CC(=O)Nc1nc(CN(C)CC2CCCN2c2cccnn2)cs1 (stereo not given) | 15.1
CCc1cnc(CN(C)C(=O)Nc2cnn(CC3CCCO3)c2)s1 (stereo not given) | 4.03
CCCS(=O)(=O)CCSc1cccc(C#N)c1 | -3.85
CC(CNC(=O)c1ccc(Cl)cc1F)N1CCCC1 (stereo not given) | -3.85
Cc1ccc(S(=O)(=O)NCCCN2CCC(O)CC2)cc1Cl | 8.68
O=C(CCCOc1ccccc1F)NCCCC(=O)Nc1cn[nH]c1 | -11.1
CC(=O)N1CCCN(C(=O)c2cnc(OC(C)C)c(Cl)c2)CC1 | 6.02
Cc1cc(C)n(CC2CCCN2C(=O)c2ccc3c(c2)COC3)n1 (stereo not given) | 1.85
Cc1ccc(NS(=O)(=O)c2cnn(Cc3ccccc3)c2)c(C(=O)O)c1 | -2.41

SMILES | cytotoxicity at 10 µM [%]
Cn1cc(C(O)CNC(=O)c2ccc(F)cc2Cl)cn1 (stereo not given) | 0.055
CC(C)c1nc2n(n1)CC(NCC(=O)NCCC1=CCCCC1)CC2 (stereo not given) | -4.76
CCn1cc(NC(=O)c2cccc(OCC(F)(F)F)n2)cn1 | -9.43
NC(=O)CCN(C(=O)c1cccc2c1OCO2)c1ccccc1 | -16.5
CCOc1ccc(C#N)cc1NCc1cc(C)on1 | -60.8
CN(Cc1ccc2c(c1)OCCO2)Cc1nnnn1-c1ccccc1 | 20.5
CC(c1ccccc1)N(C)C(=O)CN1CCCc2cccc(F)c21 (stereo not given) | 22.5
CC(=O)c1ccc(S(=O)(=O)N2CCCC2CN2CCCC2)cc1 (stereo not given) | -1.35
COc1ccccc1C1(CNCc2cccc(O)c2)CCOCC1 | 9.18
CC(CNC(=O)c1c[nH]nn1)Oc1ccc(Cl)cc1 (stereo not given) | 9.27
CC(NCCCc1cnn(C)c1)c1ccc(Cl)s1 (stereo not given) | 5.29
Cc1nnc(SCCC(=O)N(C)Cc2ccc(F)cc2Cl)[nH]1 | 11.4
CC(C)(C)c1nc(NS(=O)(=O)c2ccc(F)cc2)no1 | 4.71
CCN1CCN(C(=O)NC(C)c2noc(-c3ccccc3)n2)CC1 (stereo not given) | -15.5
COCC(NC(=O)c1ccc[nH]1)c1cccc(C(F)(F)F)c1 (stereo not given) | -2.54
Cc1ccc(NCCCNc2nccc(-c3cn(C)nc3C)n2)nc1 | 14.5
N#Cc1cccc(N2CCC(CO)(CCc3ccccc3)CC2)n1 | -48
OC(c1ccccn1)C1CCN(Cc2cc3n(n2)CCCNC3)CC1 (stereo not given) | 6.89
COc1ccc(OC)c2c(C)cc(N(C)CCCO)nc12 | 7.17
CC(=O)N1C[C@H](NC(=O)c2csc(C(C)C)c2)[C@@H](C(C)C)C1 | -18.2
CC(C)(Cn1cnc(-c2ccccc2)c1-c1ccco1)N1CCOCC1 | -38.8
CC(C)=CCN1CCN(Cc2cc(C)c(O)c(C)c2)CC1CCO (stereo not given) | -7.44

SMILES | cytotoxicity at 10 µM [%]
CCNc1ccnc(N2CCN(Cc3ncccc3C)CC2)n1 | -5.59
Cc1cc2c(N3CCC(N(C)CCc4cnn(C)c4)CC3)ncnc2s1 | 1.38
N#Cc1cccc(S(=O)(=O)N2CCCCC2CCN2CCCC2)c1 (stereo not given) | -123
CN1CC(c2ccccc2)CC12CCN(C(=O)c1cccnc1)CC2 (stereo not given) | 10.2
CN(Cc1cc(C2CC2)[nH]n1)C(=O)c1ccccc1C1CCNC1 (stereo not given) | 1.89
O=C(CN1CCCC1)N1CCCC(CNS(=O)(=O)Cc2ccccc2)C1 (stereo not given) | -17.9
CCC(NC(=O)CC1CCN(C(C)C)CC1)c1cn2cccnc2n1 (stereo not given) | -11.3
Cc1csc(CN2CCC(C(=O)O)(n3ccc(-c4ccco4)n3)CC2)n1 | -127
O=C(NCCC1CN(C2CCCC2)CCO1)c1cc(=O)[nH]c(=O)[nH]1 (stereo not given) | 0.0145
CNC(=O)Cc1ccc(-n2ccnc2-c2ccc(C(=O)O)s2)cc1 | -1.53
O=C(O)c1cccnc1CN1CCCC1CCc1ccccc1 (stereo not given) | 10.9
Cc1cc(CN(C)C(=O)C(c2cccnc2)N2CCOCC2)n[nH]1 (stereo not given) | -52.7
Cc1nnsc1C(=O)NCc1cccnc1N(C)C | -12.2
OCCc1ccccc1-n1ccnc1-c1cn(C2CCNCC2)nn1 | 2.39
CCCN1CCN(C(=O)c2cncnc2C)[C@H]2CS(=O)(=O)C[C@H]21 | 0.145
O=C(Nc1ccccc1C(=O)NCCCN1CCOCC1)c1ccco1 | 8.17
Cc1oc(C(C)C)cc1C(=O)N1CCN(c2cnn(C)c(=O)c2)CC1 | 1.27
c1ccc2sc(N3CCC4(CCCN4Cc4ncc[nH]4)CC3)nc2c1 | 9.3
N#Cc1ccc(C(=O)N2CCC(c3ncc[nH]3)CC2)cn1 | -3.27
COc1ccccc1OCc1cc(C(=O)N2CCN[C@H](C)C2)n[nH]1 | -9.09
CCC(=O)NCCc1cc(N2CCN(C(C)=O)CC2)nc(C2CC2)n1 | -0.439
CN(C)c1ncc(CN2CCC(c3nnsc3S(C)(=O)=O)CC2)cn1 | 4.12

SMILES | cytotoxicity at 10 µM [%]
CNc1cc2c(nn1)CCN(C(=O)c1cccc3c1OCCO3)C2 | -5.13
Cc1cc(C)c(CNC(=O)N(C)Cc2ccc3c(c2)OCO3)c(=O)[nH]1 | -5.53
Cc1cc(C)n(CC2CN(CCOc3ccc(C#N)cc3)CCO2)n1 (stereo not given) | -6.31
CCc1nnc2n1CCN(C(=O)CN(C)C1CC1)C2 | -1.28
Cc1nc(CN(C)C2CCN(CCC(=O)N3CCOCC3)C2)no1 (stereo not given) | -0.945
Cc1nn(C)c(N2CCOCC2)c1CNCc1ccc(N(C)C)nc1 | -14.4
c1ccc(-c2cnc(CNC3CCCN(c4cccnn4)C3)o2)cc1 (stereo not given) | 0.993
CCc1nnsc1C(=O)N1CCOC(c2nc(C)n[nH]2)C1 (stereo not given) | -6.45
Cc1nccn1C1CCCN(C(=O)C2=NN(C)C(=O)CC2)C1 (stereo not given) | -7.49
Cc1nc(CNCC2CN(C)CCO2)cs1 (stereo not given) | -9.16
CN(Cc1noc(C2CC2)n1)C1CCN(Cc2nnc(C3CC3)o2)C1 (stereo not given) | -5.28
COc1cccc(Nc2nc(-c3ccncc3)nc3c2CNCC3)c1 | -6.61
Brc1cccnc1OC1CCNCC1 | -10.3
OCC1CCC2(CC1)CN(Cc1ccsc1)Cc1ccccc1O2 (stereo not given) | -3.78
CCn1ncc2c1C(COC)N(C(=O)c1cccs1)CC2 (stereo not given) | -112
c1ccc(NC[C@@H]2CCC[C@@H]3CN(Cc4nccs4)C[C@@H]32)nc1 | -108
CO[C@@H]1CCN(Cc2ccoc2)C[C@@H]1Cc1ccccc1 | 16.5
Cc1ccc(N2CC[C@@H]3[C@@H]2CCN3Cc2ccsc2)nn1 | -106
CN1CCC2(COCc3cnc(N4CCOCC4)nc32)C1 (stereo not given) | -6.13
O=C([C@H]1C[C@@H]2CCN(C3CCOCC3)C[C@H]2O1)N1CCCC1 | 7.31
COCC1CN(C(=O)c2ccoc2)Cc2cnn(CC3CCOCC3)c21 (stereo not given) | 2.77
O=C(c1ccoc1)N1CCCC2(CCC(=O)N2Cc2ccncc2)C1 (stereo not given) | -3.55
